Measurements as given in ChEMBL document CHEMBL3286372, “Design, synthesis and structure-activity relationship of novel semi-synthetic flavonoids as antiproliferative agents” (2014).

Columns and labels:
[1] = Growth inhibition of human OVCAR4 cells after 48 hrs by coulter counting analysis; format: functional; conditions: OVCAR-4, 48 h
Summary of the method: (§1)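 Five-dose NCI-60 follow-up, 0.01–100 µM, made from DMSO stock in buffered saline (final DMSO <1%), in duplicate wells. Cells in RPMI 1640 with 10% FBS at 6×10^4 cells/ml, 37 °C, 5% CO2, 48 h. Cells diluted tenfold in saline, Coulter-counted and corrected for dilution. GI50, TGI and LC50 taken from log concentration–percent growth curves.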

[2] = Growth inhibition of human OVCAR8 cells after 48 hrs by coulter counting analysis; format: functional; conditions: OVCAR-8, 48 h; summary of the method: as §1
[3] = test system: SK-OV-3; assay: Growth inhibition of human SKOV3 cells after 48 hrs by coulter counting analysis; format: functional; conditions: SK-OV-3, 48 h; summary of the method: as §1
[4] = Growth inhibition of human RXF393 cells after 48 hrs by coulter counting analysis; format: functional; conditions: RXF 393, 48 h; summary of the method: as §1
[5] = test system: TK-10; assay: Growth inhibition of human TK10 cells after 48 hrs by coulter counting analysis; format: functional; conditions: TK-10, 48 h
Summary of the method: (§2)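 NCI five-dose screen, 0.01-100 µM, from DMSO stocks diluted in buffer saline (final DMSO <1%). Cells grown in RPMI 1640 + 10% FBS, seeded at 6×10^4 cells/ml, in duplicate wells. Exposure 48 h at 37 °C, 5% CO2. Cells diluted 10-fold in saline and counted by Coulter counter. GI50 derived from log concentration–percent growth inhibition curves. Controls carried matching PBS/saline/DMSO.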

[6] = Growth inhibition of human UO31 cells after 48 hrs by coulter counting analysis; format: functional; conditions: UO-31, 48 h; summary of the method: as §2
[7] = test system: PC-3; assay: Growth inhibition of human PC3 cells after 48 hrs by coulter counting analysis; format: functional; conditions: PC-3, 48 h; summary of the method: as §1
[8] = test system: DU-145; assay: Growth inhibition of human DU145 cells after 48 hrs by coulter counting analysis; format: functional; conditions: DU-145, 48 h
Summary of the method: (§3)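 NCI five-dose screen at 0.01-100 µM, diluted from DMSO stocks in buffered saline (final DMSO <1%). Cells at 6×10^4 cells/ml in RPMI 1640 with 10% FBS, in duplicate wells, at 37 °C under 5% CO2 for 48 h. Cells diluted tenfold in saline and Coulter-counted. GI50, TGI and LC50 taken from log concentration-growth inhibition curves.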

[9] = test system: MDA-MB-231; assay: Growth inhibition of human MDA-MB-231 cells after 48 hrs by coulter counting analysis; format: functional; conditions: MDA-MB-231, 48 h; summary of the method: as §3
[10] = test system: T47D; assay: Growth inhibition of human T47D cells after 48 hrs by coulter counting analysis; format: functional; summary of the method: as §1
[11] = test system: MDA-MB-468; assay: Growth inhibition of human MDA-MB-468 cells after 48 hrs by coulter counting analysis; format: functional; conditions: MDA-MB-468, 48 h; summary of the method: as §1
[12] = biological target: Cyclin-dependent kinase 2/cyclin E1 (Homo sapiens) (UniProt P24864+P24941); assay: Inhibition of CDK2/Cyclin E1 (unknown origin) at 20 uM after 30 mins by scintillation counting analysis relative to control; format: protein-complex assay
Summary of the method: (§4)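 Recombinant kinases, cloned, expressed and purified in-house. Radiometric ³³P-ATP assay with kinase at ~10-50 nM final and 1-5 µg peptide or protein substrate. Compound at 20 µM final, in duplicate. Reaction started by adding ATP, run 30 min at ambient temperature, then spotted on P81 phosphocellulose. Plates washed in 1% phosphoric acid and counted by scintillation. No-substrate blank subtracted. Result is mean % activity change versus DMSO control.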

[13] = biological target: Cyclin-dependent kinase 4/cyclin D1 (Homo sapiens) (UniProt P11802+P24385); assay: Inhibition of CDK4/Cyclin D1 (unknown origin) at 20 uM after 30 mins by scintillation counting analysis relative to control; format: protein-complex assay; summary of the method: as §4
[14] = biological target: Glycogen synthase kinase-3 beta (Homo sapiens) (UniProt P49841); assay: Inhibition of GSK-3beta (unknown origin) at 20 uM after 30 mins by scintillation counting analysis relative to control; summary of the method: as §4
[15] = test system: K562; assay: Growth inhibition of human K562 cells after 48 hrs by coulter counting analysis; format: functional; conditions: K562, 48 h; summary of the method: as §3
[16] = Growth inhibition of human MOLT4 cells after 48 hrs by coulter counting analysis; format: functional; conditions: MOLT-4, 48 h; summary of the method: as §1
[17] = test system: RPMI-8226; assay: Growth inhibition of human RPMI8226 cells after 48 hrs by coulter counting analysis; format: functional; conditions: RPMI-8226, 48 h; summary of the method: as §1
[18] = Growth inhibition of human EKVX cells after 48 hrs by coulter counting analysis; format: functional; summary of the method: as §3
[19] = test system: HOP-62; assay: Growth inhibition of human HOP62 cells after 48 hrs by coulter counting analysis; format: functional; conditions: HOP-62, 48 h; summary of the method: as §3
[20] = test system: NCI-H322M; assay: Growth inhibition of human NCI-H322M cells after 48 hrs by coulter counting analysis; format: functional; summary of the method: as §1
[21] = test system: NCI-H460; assay: Growth inhibition of human NCI-H460 cells after 48 hrs by coulter counting analysis; format: functional; conditions: NCI-H460, 48 h; summary of the method: as §1
[22] = test system: NCI-H522; assay: Growth inhibition of human NCI-H522 cells after 48 hrs by coulter counting analysis; format: functional; conditions: NCI-H522, 48 h; summary of the method: as §1
[23] = test system: COLO 205; assay: Growth inhibition of human COLO205 cells after 48 hrs by coulter counting analysis; format: functional; conditions: COLO 205, 48 h; summary of the method: as §3
[24] = test system: HCT-116; assay: Growth inhibition of human HCT116 cells after 48 hrs by coulter counting analysis; format: functional; conditions: HCT-116, 48 h; summary of the method: as §3
[25] = Growth inhibition of human HCT15 cells after 48 hrs by coulter counting analysis; format: functional; conditions: HCT-15, 48 h; summary of the method: as §3
[26] = test system: HT-29; assay: Growth inhibition of human HT-29 cells after 48 hrs by coulter counting analysis; format: functional; conditions: HT-29, 48 h; summary of the method: as §3
[27] = test system: SW-620; assay: Growth inhibition of human SW620 cells after 48 hrs by coulter counting analysis; format: functional; conditions: SW-620, 48 h; summary of the method: as §1
[28] = test system: SF-268; assay: Growth inhibition of human SF268 cells after 48 hrs by coulter counting analysis; format: functional; conditions: SF-268, 48 h; summary of the method: as §1
[29] = test system: SNB-75; assay: Growth inhibition of human SNB75 cells after 48 hrs by coulter counting analysis; format: functional; conditions: SNB-75, 48 h; summary of the method: as §1
[30] = test system: U-251; assay: Growth inhibition of human U251 cells after 48 hrs by coulter counting analysis; format: functional; conditions: U-251, 48 h; summary of the method: as §2
[31] = Growth inhibition of human LOXIMVI cells after 48 hrs by coulter counting analysis; format: functional; conditions: LOX IMVI; summary of the method: as §3
[32] = test system: Malme-3M; assay: Growth inhibition of human MALME-3M cells after 48 hrs by coulter counting analysis; format: functional; summary of the method: as §3
[33] = test system: M14; assay: Growth inhibition of human M14 cells after 48 hrs by coulter counting analysis; format: functional; conditions: M14, 48 h; summary of the method: as §3
[34] = Growth inhibition of human UACC257 cells after 48 hrs by coulter counting analysis; format: functional; conditions: UACC-257, 48 h; summary of the method: as §2
[35] = test system: IGROV-1; assay: Growth inhibition of human IGROV1 cells after 48 hrs by coulter counting analysis; format: functional; conditions: IGROV-1, 48 h; summary of the method: as §3
[36] = Growth inhibition of human OVCAR3 cells after 48 hrs by coulter counting analysis; format: functional; conditions: OVCAR-3, 48 h; summary of the method: as §1
[37] = Growth inhibition of human Hs 578T cells after 48 hrs by coulter counting analysis; format: functional; summary of the method: as §3
[38] = Growth inhibition of human BT549 cells after 48 hrs by coulter counting analysis; format: functional; conditions: BT-549, 48 h; summary of the method: as §3

Chain of Glycogen synthase kinase-3 beta (Homo sapiens) (P49841 whole entry, looked up): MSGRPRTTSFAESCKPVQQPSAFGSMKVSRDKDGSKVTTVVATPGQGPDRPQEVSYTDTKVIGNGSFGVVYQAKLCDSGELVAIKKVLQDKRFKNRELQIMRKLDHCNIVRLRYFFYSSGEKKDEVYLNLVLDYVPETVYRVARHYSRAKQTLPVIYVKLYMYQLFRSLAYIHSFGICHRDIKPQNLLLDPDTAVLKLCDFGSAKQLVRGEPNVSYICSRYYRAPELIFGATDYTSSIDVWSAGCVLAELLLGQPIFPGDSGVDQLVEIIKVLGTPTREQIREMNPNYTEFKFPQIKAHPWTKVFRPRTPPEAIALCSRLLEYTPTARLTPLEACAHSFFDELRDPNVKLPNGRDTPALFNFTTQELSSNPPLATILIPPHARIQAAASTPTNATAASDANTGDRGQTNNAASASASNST

Row | SMILES | GI50 [1] [µM] | GI50 [2] [µM] | GI50 [3] [µM] | GI50 [4] [µM] | GI50 [5] [µM] | GI50 [7] [µM] | GI50 [8] [µM] | GI50 [9] [µM] | GI50 [10] [µM] | GI50 [11] [µM] | inhibition [12] [%] | inhibition [13] [%] | inhibition [14] [%] | GI50 [17] [µM] | GI50 [18] [µM] | GI50 [19] [µM] | GI50 [20] [µM] | GI50 [21] [µM] | GI50 [22] [µM] | GI50 [23] [µM] | other results
1 | COc1c(C(=O)/C=C/c2ccc(Cl)cc2)c(O)c(Br)c2occc12 | 3.28 | 3.43 | 1.11 | 2.37 | 3.48 | 2.94 | 4.07 | 4.33 | 3.38 | 2.13 | 5 | 15 | 30 | 2.78 | 4.18 | 6.82 | 5.22 | 2.99 | 2.8 | 1.76 | GI50 [6]: 2.59 µM; GI50 [15]: 2.88 µM; GI50 [16]: 2.09 µM; GI50 [24]: 2.83 µM; GI50 [25]: 3.43 µM; GI50 [26]: 4.11 µM; GI50 [27]: 2.71 µM; GI50 [28]: 3.5 µM; GI50 [29]: 1.8 µM; GI50 [30]: 3.22 µM; GI50 [31]: 2.2 µM; GI50 [32]: 2.61 µM; GI50 [33]: 4.82 µM; GI50 [34]: 4.98 µM; GI50 [35]: 3.04 µM; GI50 [36]: 1.91 µM
2 | COc1ccccc1/C=C/C(=O)c1c(O)cc2occc2c1OC | > 100 | 53.8 | 21.3 | 14.9 | 21.9 | > 100 | 23.5 | 33.1 | 55.9 | 10.3 | 6 | 0 | 17 | 23.5 | 33.7 | 19.3 | > 100 | > 100 | > 100 | > 100 | GI50 [6]: > 100 µM; GI50 [37]: 38.2 µM; GI50 [38]: 28.2 µM; GI50 [24]: 40.4 µM; GI50 [25]: > 100 µM; GI50 [26]: > 100 µM; GI50 [27]: > 100 µM; GI50 [28]: 22.2 µM; GI50 [29]: 7.49 µM; GI50 [30]: 18.9 µM; GI50 [31]: 30.1 µM; GI50 [32]: 18.9 µM; GI50 [33]: > 100 µM; GI50 [34]: > 100 µM; GI50 [35]: 26 µM; GI50 [36]: 47.4 µM
3 | COc1c2occc2c(OC)c2c(=O)c(CN3CCOCC3)c(/C=C/c3ccc(Cl)cc3)oc12 | 2.75 | 2.78 | 3.56 | 2.36 | 5.32 | 2.5 | 2.63 | 2.92 | 4.31 | 2.12 | 0 | 6 | 5 | 1.94 | 2.85 | 3.24 | 2.54 | 2.05 | 1.77 | 2.76 | GI50 [37]: 1.9 µM; GI50 [38]: 2.38 µM; GI50 [15]: 3.28 µM; GI50 [16]: 2.84 µM; GI50 [24]: 2.92 µM; GI50 [25]: 2.78 µM; GI50 [26]: 2.69 µM; GI50 [27]: 3.32 µM; GI50 [28]: 2.81 µM; GI50 [29]: 2.41 µM; GI50 [30]: 3.05 µM; GI50 [31]: 2.18 µM; GI50 [32]: 2.24 µM; GI50 [33]: 2.76 µM; GI50 [34]: 2.35 µM; GI50 [35]: 1.94 µM; GI50 [36]: 2.34 µM
